The source of these data is ChEMBL document CHEMBL4513216, “Probing the Open Global Health Chemical Diversity Library for Multistage-Active Starting Points for Next-Generation Antimalarials” (ACS Infect Dis, 2020).

The nature of the data set: Toxicity liver stage against HepG2, at 10uM. The note with it: human, HepG2-A16-CD81EGFP cells; read-out: INHIBITION
The data set is classed as cell-based. Also on record: test concentration 10 uM, cell line HepG2-A16-CD81EGFP. The essentials: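 Uninfected HepG2-A16-CD81EGFP cells, 3 × 10^3 per well, 1536-well, plated on prespotted compound at 10 μM final, parasite-free screening media added to match infected plates; puromycin 10 μM positive, DMSO 0.5% negative; run in parallel with 48 h PbLuc assay at 37 °C, 5% CO2; viability by CellTiter-Glo luminescence, normalized to controls.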
Consider `COCC(=O)N[C@H](C)c1onc(-c2ccc(F)cc2)c1C(=O)O`, for which the cytotoxicity at 10 µM is -8.15%. Regarding `CCCC(O)CN1CCC(=O)N(CC)Cc2cc3c(cc21)OCO3` (stereo unspecified), the cytotoxicity at 10 µM was -18.5%. On to `O=C1CCNc2cc3c(cc2CN1Cc1ccco1)OCO3`, for which the cytotoxicity at 10 µM was 6.36%. With `CCN1Cc2cc(F)ccc2N(C(=O)C2CCC2)CCC1=O`, the cytotoxicity at 10 µM is -41.2%. Turning to `Cc1cc2ccccc2n1CC(=O)N[C@@H](C)C(=O)O`, the cytotoxicity at 10 µM came to 0.77%. With `Cc1cc(C)nc(N2CCC(C(=O)Nc3n[nH]c(CC(C)C)n3)CC2)n1`, the cytotoxicity at 10 µM was 5.61%. Regarding `Cn1cnnc1SCCCNC(=O)Nc1ncccn1`, the cytotoxicity at 10 µM worked out at 0.252%. In the case of `COc1ccc(CC(C)(O)CNC(=O)NCc2cccs2)cc1` (stereo unspecified), the cytotoxicity at 10 µM came out at 5.62%. Regarding `COC(=O)N1CCc2ccccc2C1C(=O)NCc1ccco1` (stereo unspecified), the cytotoxicity at 10 µM is -1.94%.

With `O=C(Cc1ccccn1)N1C[C@@H](Oc2cccnc2)[C@H]2OCCC[C@H]21`, the cytotoxicity at 10 µM turned out to be 7.8%.

Turning to `CN(C)C(=O)COCC1CN(CC2CCOCC2)Cc2ncn(C)c21` (stereo unspecified), the cytotoxicity at 10 µM was 1.03%. As to `Cc1csc([C@H]2C[C@@H]3CCN(C(=O)c4ccnnc4)C[C@H]3O2)n1`, the cytotoxicity at 10 µM is -1.95%. Take `CCc1c(C)n(CC(C)=O)c2nc3ccccc3n2c1=O`: the cytotoxicity at 10 µM came out at 5.44%. `O=C1CC(c2ccccc2F)c2c(n3ccsc3nc2=O)N1` (stereo unspecified): the cytotoxicity at 10 µM is -5.93%. The result for `CCCN(C(=O)COCC)c1cccc(C)c1` reads 0.727%; that for `Cc1nc2[nH]cnc(NCCCN3CCOCC3)c-2n1`, -13.3%.

`CNC(=O)[C@@H]1CN(Cc2ccccc2)C[C@H]1C(=O)c1ccc(F)cc1`: the cytotoxicity at 10 µM was -0.17%. Take `CC(c1cc(O)nc(NC2CCCC2)n1)n1ncc2ccccc2c1=O` (stereo unspecified): the cytotoxicity at 10 µM is 22.9%.

Turning to `CCn1ncc(S(=O)(=O)N[C@@H]2CC[C@@H](n3ccnc3)[C@@H]2O)c1C`, the cytotoxicity at 10 µM is -3.4%. Regarding `CCN(Cc1cccnc1)CC1(C)Cc2c(N)nc(N)nc2O1` (stereo unspecified), the cytotoxicity at 10 µM was 0.705%. The result for `Cc1cc(C2CCCN2C(=O)Nc2cn[nH]c2)on1` (stereo unspecified) reads 1.24%. The result for `CN1N=C(C(=O)NCCc2csc(-c3ccccc3)n2)CCC1=O` reads 0.621%; that for `Cc1ccc(C2CSCCN2C(=O)NCc2cccnc2)cc1` (stereo unspecified), 5.48%. The result for `CCC(C)Oc1cc(C(=O)N(c2cccnc2)C(C)C)ccn1` (stereo unspecified) reads 8.77%. Regarding `COc1cc(NC(=O)N(C)CCC2CC2)ncn1`, the cytotoxicity at 10 µM is -1.3%. The same measure for `Cn1nc(Br)c2c(=O)n(CCc3ccccc3)cnc21`: -1.4%; for `CCc1c(C(=O)N2CCOC(C)(C)C2)cnn1-c1ccccn1`: -7.92%; for `N#CC1(NC(=O)c2nccc3ccccc23)CCSCC1`: 8.8%.

With `Cc1cc(Cn2c(=O)c3c(C(F)(F)F)cc(C)nc3n2C)on1`, the cytotoxicity at 10 µM is -0.976%. The same measure for `CCOc1ccc(Cl)cc1CCNC(=O)Cn1nc(C)ccc1=O`: -3.91%; for `O=C(CCn1ccnn1)N1CCCC(n2cncn2)C1` (stereo unspecified): -1.26%; for `COC1CCN(c2ccc(F)cc2CN(C)S(C)(=O)=O)CC1`: -12.5%. `CNC(=O)CC1CCN(C(=O)NCC2(c3ccccc3F)CC2)CC1`: the cytotoxicity at 10 µM was found to be 4.27%.

For `CCS(=O)(=O)c1ccc(N2CCC(NC(=O)c3ccccn3)CC2)cc1`, the cytotoxicity at 10 µM was 10.8%. As for `CC1CCN(C)c2ccccc2N1C(=O)c1ccc(=O)n(C)n1` (stereo unspecified), the cytotoxicity at 10 µM worked out at 1.53%.

For the compound `Cc1nnc(C(NS(=O)(=O)c2cc(F)c(C)cc2F)C(C)C)[nH]1` (stereo unspecified), the cytotoxicity at 10 µM was -5.19%. For the compound `Cc1ccc(S(=O)(=O)NC(C)C#N)cc1Br` (stereo unspecified), the cytotoxicity at 10 µM was found to be 0.727%. Consider `CC(NC(=O)CCS(=O)(=O)C1CCCC1)c1nc(-c2ccccc2)c[nH]1` (stereo unspecified), for which the cytotoxicity at 10 µM amounted to 1.05%.

As for `O=C(CCC1CCCO1)NCc1ccc(Br)cc1F` (stereo unspecified), the cytotoxicity at 10 µM came out at 1.6%. The same measure for `CN(CC1CCCN(S(C)(=O)=O)C1)c1cnn(C)c1` (stereo unspecified): 2.56%. `CNS(=O)(=O)c1csc(C(=O)N(C)Cc2sccc2C)c1`: the cytotoxicity at 10 µM was 16.4%. Regarding `CN(Cc1cccs1)C(=O)Cn1cc(NC(=O)C(C)(C)C)cn1`, the cytotoxicity at 10 µM is -3.52%. The result for `Cc1ccc(CNCc2nnc3n2CCCC3C(F)(F)F)o1` (stereo unspecified) reads 19.5%; that for `CCc1nc(CNC(=O)Nc2ccc(C(=O)NC)cc2C)cs1`, 16.4%. The same measure for `CC(C)S(=O)(=O)NCC1CCCN(C(=O)c2cccnc2)C1` (stereo unspecified): -7.16%; for `O=C1NCCO[C@H]2CN(C(=O)Cc3csc4ccccc34)CC[C@@H]12`: -101%. The result for `COC[C@H]1CC[C@H]2[C@H](CCN2S(=O)(=O)c2ccccc2)O1` reads -1.45%; that for `O=C(c1ccnnc1)N1C[C@H](OCC2CCOCC2)[C@H]2OCCC[C@H]21`, 3.86%. As for `Cc1nc(CN2C(=O)CC[C@H]3[C@@H]2CCN3C(=O)c2ccsc2)cs1`, the cytotoxicity at 10 µM was determined as 1.8%. The same measure for `Cc1noc(C)c1CN(C)C(=O)CN1CC(c2ccccc2)CC1=O` (stereo unspecified): -2.4%; for `CCCN1CCCn2nc(CNC(=O)CN(C)C3CCCC3)cc2C1`: -0.992%; for `c1cncc(NCCNC2CCCNC2)c1` (stereo unspecified): -4.5%. The same measure for `CC(C)Cc1cc(C(=O)N2CCC(Oc3cccnc3)CC2)n(C)n1`: -0.423%; for `CC(C)=CCN1CC2(CCN(Cc3ncc[nH]3)CC2)CC1=O`: -10.8%; for `CSc1cccc(CN(C)C(=O)Cn2ncc(N(C)C)cc2=O)c1`: 0.0849%. The same measure for `CSc1ncccc1C(=O)N(C)C(C)Cc1ccccn1` (stereo unspecified): 2.28%; for `Cc1ccc(C(=O)N2CCC3(CC2)C(=O)NCCN3C)cc1O`: -0.081%; for `Cc1ccc(CCNC(=O)CC2COCCN2S(=O)(=O)N(C)C)o1` (stereo unspecified): 3.39%. As for `O=C1NCC2(CCCN(C(=O)Cn3nc4ccccc4n3)CC2)O1` (stereo unspecified), the cytotoxicity at 10 µM is -3.45%. The same measure for `O=C(NCCc1c[nH]cn1)c1ccc(S(=O)(=O)NC2CCOC2)cc1` (stereo unspecified): -1.91%; for `CCNC(=O)C(C)Oc1ccc(N(C)S(C)(=O)=O)cc1` (stereo unspecified): 1.07%.

Turning to `O=C(NCc1cc(O)ncn1)C1COc2ccccc2C1` (stereo unspecified), the cytotoxicity at 10 µM was -9.76%.

In the case of `CCc1cnc(CN(C)C2CCN(Cc3nnc(C4CC4)n3C)C2)o1` (stereo unspecified), the cytotoxicity at 10 µM is -5.09%. Regarding `CSCCC(=O)N1CCCN(Cc2cnn(C(C)C)c2)CC1`, the cytotoxicity at 10 µM is -25.3%.

Turning to `CCOc1ccc(CNC(C)c2ccc3[nH]c(=O)[nH]c3c2)cc1` (stereo unspecified), the cytotoxicity at 10 µM is -7.79%. The same measure for `OCCN1CCC(CNCc2ccccc2OC(F)(F)F)CC1`: -13.7%; for `Cc1cnn(CC2CCCN2Cc2cc(C)on2)c1` (stereo unspecified): -8.51%; for `Cc1cc(C)n(CC2CN(Cc3nnc(C)o3)CCO2)n1` (stereo unspecified): -7.95%. For the compound `CN(C)c1ccc(C(=O)Nc2cn[nH]c2)cc1`, the cytotoxicity at 10 µM was -0.279%. For `CN(Cc1ccco1)C(=O)NC1CCCN(c2ncccn2)C1` (stereo unspecified), the cytotoxicity at 10 µM is -13.6%. The result for `COCCN1CCC(C(=O)c2cc(F)ccc2F)CC1` reads -9.47%; that for `Cc1ccc(CC(=O)N2CCCC(n3nc(C)cc3C)C2)cn1` (stereo unspecified), -8.54%; that for `COCCOc1ccc(NC(=O)C2CC(=O)N(CC3CC3)C2)cn1` (stereo unspecified), -30.7%. Regarding `COCCOc1ccc(NC(=O)C2CC(=O)N(C3CC3)C2)cn1` (stereo unspecified), the cytotoxicity at 10 µM is -6.93%. The same measure for `CN(C)c1ncccc1CNC(=O)N1CCCC1c1cccs1` (stereo unspecified): -12%; for `Cc1nc(C)n(CC2CCCCN2CC(=O)Nc2nnc(C)s2)n1` (stereo unspecified): -10.6%. Consider `NC(=O)CN1CCCN(C(=O)Cc2ccc(F)cc2)CC1`, for which the cytotoxicity at 10 µM is -9.17%. The same measure for `Cc1c(C(=O)N2CCCC(n3cccn3)C2)nnn1-c1ccccc1` (stereo unspecified): -3.45%. Consider `Cc1cnn(CC2CCCCN2C(=O)Cc2cn3ccsc3n2)c1` (stereo unspecified), for which the cytotoxicity at 10 µM is -5.5%. The same measure for `CCCc1nc(CN2CCCC(c3noc(C4CC4)n3)C2)no1` (stereo unspecified): -8.87%. Take `Cc1ccc(CC(=O)N2CCN(C3CCOC3=O)CC2)cc1` (stereo unspecified): the cytotoxicity at 10 µM is -18.7%. The same measure for `CCN(CC)CCNC(=O)c1cnc(C(C)(C)C)s1`: -8.94%. As for `CN(CCc1ccccn1)S(=O)(=O)N1CCCC1c1ccco1` (stereo unspecified), the cytotoxicity at 10 µM is -14.8%. The result for `CC(C)c1ncncc1C(=O)NCCN1CCCS1(=O)=O` reads -8.98%. The result for `CCNc1cc2c(nn1)CCN(C(=O)c1ccnc(N(C)C)c1)C2` reads -20.9%; that for `Cc1ccc(CN(C)C(=O)CN2CCOC(Cn3cncn3)C2)o1` (stereo unspecified), -7.98%. With `CS(=O)(=O)NCc1cncc2c1CCN(C(=O)c1cccnc1)C2`, the cytotoxicity at 10 µM was 5.12%.

For the compound `CC(C)NC(=O)N1CCC2(CCC(=O)N2CCN2CCCC2)CC1`, the cytotoxicity at 10 µM was determined as 3.7%. On to `CCO[C@H]1CC[C@H]2[C@H]1OCCN2CCOCc1ccccc1`, for which the cytotoxicity at 10 µM was -111%. For `Cc1ccoc1C(=O)N1CC[C@@H]2CN(C3CCOCC3)CCO[C@@H]2C1`, the cytotoxicity at 10 µM was -120%. The result for `O=C1[C@H]2CN(c3ncccn3)C[C@H]2CN1Cc1ccncc1` reads -12.1%; that for `COCC1CN(Cc2csc(C)n2)Cc2nccn2C1` (stereo unspecified), 3.16%. Turning to `CCS(=O)(=O)N1CCC[C@]2(C(=O)N(C)C)CN(c3ccccn3)C[C@@H]2C1`, the cytotoxicity at 10 µM was -8.93%. For the compound `Cc1cc(C(=O)N2CCC3(CC2)C(=O)N(C)CCN3CC2CC2)c(C)o1`, the cytotoxicity at 10 µM was -96.5%. As for `CN1CC(=O)N(c2ccccc2)CC12CCN(C(=O)CC1CC1)C2` (stereo unspecified), the cytotoxicity at 10 µM amounted to 0.972%. `O=C(c1cccnc1)N1C[C@H]2CC[C@@H](C1)N(Cc1ncc[nH]1)C2`: the cytotoxicity at 10 µM was -13.2%.
